The source of these data is ChEMBL document CHEMBL3352330, “Discovery of azetidine based ene-amides as potent bacterial enoyl ACP reductase (FabI) inhibitors” (Eur J Med Chem, 2014).

Values after ≈ are worked out from the molar mass of the structure shown.

Data set [1] has as its target T1, Enoyl-[acyl-carrier-protein] reductase [NADPH] FabI (Staphylococcus aureus) (UniProt Q6GI75).
T1 sequence (whole entry): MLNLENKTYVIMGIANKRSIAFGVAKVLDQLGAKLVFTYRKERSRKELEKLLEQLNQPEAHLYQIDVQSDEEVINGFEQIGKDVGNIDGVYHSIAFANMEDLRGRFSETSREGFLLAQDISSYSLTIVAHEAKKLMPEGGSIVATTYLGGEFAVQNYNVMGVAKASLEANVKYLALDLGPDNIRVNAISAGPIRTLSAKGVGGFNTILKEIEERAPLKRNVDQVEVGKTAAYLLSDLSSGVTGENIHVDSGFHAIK
Put plainly: Inhibition of Staphylococcus aureus FabI-mediated reduction of enoyl-ACP preincubated at 1 uM for 30 mins measured after 2 hrs by spectrophotometry. The method in brief: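 Spectrophotometric FabI assay in 100 mM sodium ADA buffer, pH 6.5. Enzyme (2400 ng/assay) preincubated 30 min with NADH and compound. Reaction started with crotonoyl CoA. After 2 h at room temperature, NADH oxidation read as the fall in absorbance at 340 nm.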

Data set [2] addresses T2, Enoyl-[acyl-carrier-protein] reductase [NADPH] FabI (Staphylococcus aureus, UniProt Q6GI75).
T2 sequence (Q6GI75 whole entry): T1 sequence (whole entry)
Put plainly: Inhibition of Staphylococcus aureus FabI-mediated reduction of enoyl-ACP preincubated for 30 mins measured after 2 hrs by spectrophotometry.

Data set [3] relates to Staphylococcus aureus. In words: Antibacterial activity against methicillin-sensitive Staphylococcus aureus ATCC 29213 after 16 to 20 hrs by broth microdilution method. Format: functional. Put shortly:
(§1)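 Broth microdilution in MHB, serial two-fold compound dilutions; final inoculum 5 × 10⁵ CFU/mL; broth, compound and organism controls in duplicate; S. aureus ATCC 29213 as quality control strain; incubation 35 °C, 16–20 h, ambient air; growth read by unaided eye with viewing device, end point set against no-antibiotic control wells.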

Data set [4] concerns Staphylococcus aureus. Put plainly: Antibacterial activity against methicillin-resistant Staphylococcus aureus ATCC 33591 after 16 to 20 hrs by broth microdilution method. Format: functional. Put shortly: as §1
(In general: Broth dilution looks for growth in wells or tubes with falling amounts of substance.)

The test system of data set [5] is Staphylococcus epidermidis. In words: Antibacterial activity against methicillin-resistant Staphylococcus epidermidis AUCC 704 after 16 to 20 hrs by broth microdilution method. Format: functional. The method in brief:
as §1

Data set [6] in a line: Tmax in Swiss albino CD-1 mouse at 10 mg/kg, po administered as single dose. Format: ADME, organism-based. Details: dose 10 mg/kg, route oral. The note with it: in vivo. The method in brief: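 Oral gavage, 10 mg/kg single dose, given as a suspension in 0.25% Tween 80 with 0.225% sodium carboxymethyl cellulose. Blood drawn from the retro-orbital plexus into EDTA at set times (sparse sampling, n = 3 per time point). Plasma stored at −20 °C and assayed by LC-MS/MS. Parameters from non-compartmental analysis.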

The nature of data set [7]: Metabolic stability in mouse liver mirosomes assessed as compound remaining at 1 uM after 15 mins by LC-MS/MS analysis. The class given is ADME, tissue-based. As to conditions: liver microsomes, read-out: Stability. The method in brief:
(§2)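 Compound tested at 1 µM in mouse liver microsomes (0.3 mg/mL protein) with 1 mM NADPH in KH₂PO₄ buffer, pH 7.4, at 37 °C. Reactions stopped at 0, 15 and 60 min with acetonitrile containing carbamazepine internal standard. Samples centrifuged and the supernatant analysed by LC-MS/MS.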

Data set [8] in a line: Metabolic stability in mouse liver mirosomes assessed as compound remaining at 1 uM after 60 mins by LC-MS/MS analysis. The note with it: liver microsomes, read-out: Stability. The class given is ADME, tissue-based. The method in brief:
as §2
For orientation: Liver microsomes are a subcellular fraction often used to study metabolism.

Data set [9] is described as follows: AUC in Swiss albino CD-1 mouse at 10 mg/kg, po administered as single dose. Format: ADME, organism-based. Also on record: dose 10 mg/kg, route oral. As to conditions: plasma. The method in brief:
(§3)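 Blood drawn from the retro-orbital plexus into EDTA at set times (sparse sampling, n = 3 per time point). Plasma stored at −20 °C and assayed by LC-MS/MS. Parameters from non-compartmental analysis.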

The nature of data set [10]: Cmax in Swiss albino CD-1 mouse at 10 mg/kg, po administered as single dose. Also on record: dose 10 mg/kg, route oral. As to conditions: in vivo. The class given is ADME, organism-based. Put shortly: as §3
Data set [11] can be described thus: Half life in Swiss albino CD-1 mouse at 10 mg/kg, po administered as single dose. Format: ADME, organism-based. Also on record: dose 10 mg/kg, route oral. As to conditions: in vivo. Put shortly: as §3
The test system of data set [12] is Staphylococcus aureus. Put plainly: Antibacterial activity against methicillin-resistant Staphylococcus aureus ATCC 33591 infected in Swiss albino CD-1 mouse compound administered orally bid at 1 hr and 4 hrs post infection. Format: functional. As to conditions: ATCC 33591, po.

`Cc1c(C2CN(C(=O)/C=C/c3cnc4c(c3)CCC(=O)N4)C2)sc2ccccc12`: the inhibition – broadly, the drop in the measured response relative to a control, in per cent – in data set [1] is 89%. Besides, the IC50 (usually the midpoint of a concentration-inhibition curve) in data set [2] is 709 nM. Besides, the results for the MIC in [3], in data set [4] and in data set [5] were 0.125 µg/mL (≈ 0.31 µM), 0.25 µg/mL (≈ 0.62 µM) and 2 µg/mL (≈ 4.96 µM), respectively. In addition, in data set [6], the time of peak concentration (Tmax) (commonly the time from dosing to the highest level) came out at 4 h.
Turning to `O=C1CCc2cc(/C=C/C(=O)N3CC(COc4ccc(F)cc4)C3)cnc2N1`, in data set [1], the inhibition stood at 92%. The compound further gave a 50% inhibitory concentration (IC50) in [2] of 316 nM. Further, the values for the minimum inhibitory concentration (MIC) in data set [3], in [4] and in data set [5] were 0.25 µg/mL (≈ 0.655 µM), 0.5 µg/mL (≈ 1.31 µM) and 1 µg/mL (≈ 2.62 µM), respectively. Moreover, the Tmax in data set [6] was determined as 2 h.
As for `Cc1c(CN(C)C(=O)/C=C/c2cnc3c(c2)CCC(=O)N3)oc2ccccc12` [AFN-1252], the inhibition in data set [1] is 100%. The IC50 in data set [2] was 29 nM. Moreover, the MIC in data set [3], in [4] and in [5] was 0.008 µg/mL (≈ 0.0213 µM) each time. Besides, in data set [7], the remaining at 0.25 h, 1 µM amounted to 55.4%. In [8], the remaining at 1 h, 1 µM worked out at 17.5%. For the same compound, the AUC – broadly, concentration integrated over time – in data set [9] stood at 2200 ng·h/mL. The highest level in data set [10] (Cmax) was 440 ng/mL. The half-life (in general, the time in which the quantity being followed falls by half) in data set [11] was 1.84 h. In data set [6], the time of peak concentration (Tmax) was 1 h.
As for `Cc1c(C2CN(C(=O)/C=C/c3cnc4c(c3)CN(C)CC(=O)N4)C2)oc2ccccc12`, the inhibition in data set [1] amounted to 99%. The compound further had an IC50 in [2] of 112 nM. Also, the MIC (commonly the lowest concentration found to suppress growth) was found to be 0.25 µg/mL (≈ 0.6 µM) in data set [3], 0.25 µg/mL (≈ 0.6 µM) in [4] and 0.5 µg/mL (≈ 1.2 µM) in data set [5]. Moreover, in data set [7], the remaining at 0.25 h, 1 µM was 25.6%. The remaining at 1 h, 1 µM in data set [8] was 6.6%.
In [1], `Cc1c(C2CN(C(=O)/C=C/c3cnc4c(c3)CNCC(=O)N4)C2)oc2ccccc12` registered an inhibition of 83%. For the same compound, the IC50 in data set [2] is 384 nM. The results for the MIC in data set [3], in data set [4] and in data set [5] were 0.25 µg/mL (≈ 0.621 µM), 0.25 µg/mL (≈ 0.621 µM) and 1 µg/mL (≈ 2.48 µM), respectively. In addition, the remaining at 0.25 h, 1 µM in data set [7] worked out at 96.2%. Moreover, in data set [8], the remaining at 1 h, 1 µM came to 76.4%. In data set [9], this compound returned an AUC of 9000 ng·h/mL. For the same compound, the highest level in data set [10] (Cmax) was 2250 ng/mL. The half-life in data set [11] is 8.5 h. In addition, the Tmax in data set [6] stood at 0.5 h.
In data set [1], `Cc1c(C2CN(C(=O)/C=C/c3cnc4c(c3)CCC(=O)N4)C2)oc2ccc(Cl)cc12` displayed an inhibition of 82%. Further, in data set [2], half-maximal inhibition (IC50) required 204 nM. The figures for the MIC in data set [3], in [4] and in data set [5] were 0.25 µg/mL (≈ 0.593 µM), 0.25 µg/mL (≈ 0.593 µM) and 0.5 µg/mL (≈ 1.19 µM), respectively. The Tmax in data set [6] was determined as 1 h.
In turn, `Cc1ccccc1OCC1CN(C(=O)/C=C/c2cnc3c(c2)CCC(=O)N3)C1` had an inhibition in [1] of 80%. Besides, the IC50 in [2] was determined as 177 nM. The MIC stood at 0.25 µg/mL (≈ 0.662 µM) in [3], 0.5 µg/mL (≈ 1.32 µM) in data set [4] and 1 µg/mL (≈ 2.65 µM) in data set [5]. Besides, the Tmax in data set [6] was 2 h.
`Cc1c(C2CN(C(=O)/C=C/c3cnc4c(c3)CCC(=O)N4)C2)oc2ccccc12` registered an inhibition in data set [1] of 96%. Also, the IC50 in [2] is 141 nM. In addition, the MIC in [3] was determined as 0.06 µg/mL (≈ 0.155 µM); in [4], 0.06 µg/mL (≈ 0.155 µM); in data set [5], 0.5 µg/mL (≈ 1.29 µM). Moreover, the Tmax in [6] was found to be 2 h. Moreover, in data set [12], the ED50 – broadly, the midpoint of the dose-response relation – was 0.9 mg/kg.
For the compound `O=C1CCc2cc(/C=C/C(=O)N3CC(c4ccccn4)C3)cnc2N1`, in data set [1], the inhibition amounted to 87%. In addition, half-maximal inhibition in data set [2] (IC50) was put at 242 nM. Besides, the minimum inhibitory concentration (MIC) turned out to be 4 µg/mL (≈ 12 µM) in data set [3], 8 µg/mL (≈ 23.9 µM) in data set [4] and 16 µg/mL (≈ 47.8 µM) in [5].
Turning to `O=C1CCc2cc(/C=C/C(=O)N3CC(c4nc5ccccc5s4)C3)cnc2N1`, in data set [1], the inhibition amounted to 83%. The same compound showed an IC50 in data set [2] of 373 nM. The MIC in data set [3] turned out to be 0.25 µg/mL (≈ 0.64 µM); in data set [4], 0.25 µg/mL (≈ 0.64 µM); in data set [5], 1 µg/mL (≈ 2.56 µM). Besides, the Tmax in [6] was found to be 2 h.
As to `O=C1CCc2cc(/C=C/C(=O)N3CC(COc4ccc5ccccc5c4)C3)cnc2N1`, the inhibition in data set [1] turned out to be 68%. This compound yielded a half-inhibitory concentration (IC50) in [2] of 1410 nM. The MIC in data set [3] is 4 µg/mL (≈ 9.67 µM); in data set [4], 4 µg/mL (≈ 9.67 µM); in [5] it was greater than 32 µg/mL.
The compound `CC(=O)NC[C@H]1CN(c2ccc(N3CCOCC3)c(F)c2)C(=O)O1` [LINEZOLID] came in with a median effective dose (ED50) in data set [12] of 2.8 mg/kg.
`O=C1CCc2cc(/C=C/C(=O)N3CC(COc4cccc(F)c4)C3)cnc2N1` displayed an inhibition in data set [1] of 89%. The same compound returned an IC50 in data set [2] of 438 nM. Moreover, the figures for the MIC in [3], in data set [4] and in data set [5] were 1 µg/mL (≈ 2.62 µM), 2 µg/mL (≈ 5.24 µM) and 2 µg/mL (≈ 5.24 µM), respectively.
In turn, `O=C1CCc2cc(/C=C/C(=O)N3CC(COc4ccccc4F)C3)cnc2N1` came in with an inhibition in data set [1] of 99%. In data set [2], this compound returned an IC50 of 378 nM. Also, the MIC in data set [3] came to 1 µg/mL (≈ 2.62 µM); in [4] it was 1 µg/mL (≈ 2.62 µM); in data set [5], 2 µg/mL (≈ 5.24 µM).
